TRPC4 block = TRPC4 (mouse) channel inhibition; B-score at 10 µM; 300,000 compounds, 0.39% hits; HEK293 TRPC4beta/mu-opioid, DAMGO-evoked Fluo4 calcium flux; active compounds read low;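 active = B-score over 3 SD under the library average, no early fluorescence shift, positive overall ratio signal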
Target sequence (Q9QUQ5 whole entry, looked up): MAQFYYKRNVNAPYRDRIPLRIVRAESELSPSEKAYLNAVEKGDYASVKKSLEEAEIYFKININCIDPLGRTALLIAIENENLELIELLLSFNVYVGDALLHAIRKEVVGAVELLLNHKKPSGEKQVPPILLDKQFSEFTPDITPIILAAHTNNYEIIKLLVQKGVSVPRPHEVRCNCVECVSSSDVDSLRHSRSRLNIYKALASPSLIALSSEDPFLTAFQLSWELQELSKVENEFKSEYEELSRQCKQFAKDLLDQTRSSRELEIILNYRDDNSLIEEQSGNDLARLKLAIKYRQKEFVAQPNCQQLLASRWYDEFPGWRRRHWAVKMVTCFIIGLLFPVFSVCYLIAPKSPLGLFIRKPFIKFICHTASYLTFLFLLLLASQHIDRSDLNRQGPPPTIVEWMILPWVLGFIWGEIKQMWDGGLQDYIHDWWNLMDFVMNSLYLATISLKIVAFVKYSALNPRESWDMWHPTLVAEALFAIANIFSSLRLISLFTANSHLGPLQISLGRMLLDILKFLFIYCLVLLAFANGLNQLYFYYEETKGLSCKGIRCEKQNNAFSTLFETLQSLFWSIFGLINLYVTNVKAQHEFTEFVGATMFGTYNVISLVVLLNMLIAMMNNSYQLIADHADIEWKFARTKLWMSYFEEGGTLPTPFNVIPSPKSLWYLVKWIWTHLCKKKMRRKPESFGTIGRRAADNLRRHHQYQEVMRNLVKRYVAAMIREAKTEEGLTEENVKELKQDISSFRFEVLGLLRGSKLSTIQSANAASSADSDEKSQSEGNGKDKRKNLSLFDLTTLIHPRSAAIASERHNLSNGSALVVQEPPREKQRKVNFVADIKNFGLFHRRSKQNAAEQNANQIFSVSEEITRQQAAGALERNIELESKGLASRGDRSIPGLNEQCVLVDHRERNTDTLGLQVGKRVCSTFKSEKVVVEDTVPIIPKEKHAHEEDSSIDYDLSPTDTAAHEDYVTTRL
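Assay system – HEK293 line stably carrying TRPC4beta and mu-opioid receptor · Doses – single dose · Detection – Fluo4 calcium-dye fluorescence, kinetic read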
TRPC6 activator = mouse TRPC6 channel activation. Q61143. HEK293-TRPC6 membrane potential dye fluorescence; active compounds read high. B-score at 10 µM. 310,000 compounds, 0.13% hits. AID 2550;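 active = B-score of the integrated fluorescence ratio above library mean plus 3 SD, and starting fluorescence ratio within library mean plus 5 SD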;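 also: higher score means more depolarization so channel activation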
TRPC4 agonist = TRPC4 (mouse) channel activation; B-score at 10 µM; AID 2237; 310,000 compounds, 0.49% hits; HEK293 TRPC4beta/mu-opioid, Fluo4 calcium fluorescence; active compounds read high; Q9QUQ5;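 active = B-score above 5 SD of library B-scores, and initial fluorescence ratio not above library mean plus 5 SD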;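 also: positive B-score marks a calcium rise read as TRPC4 activation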
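Test system: HEK293 cells stably co-expressing mouse TRPC4beta and mu-opioid receptor | Schedule: Fluo4 dye loading 45 min at room temperature, 110 s recording | Measured by: Kinetic Fluo4 calcium fluorescence, 5 s baseline at 1 Hz | Evaluation: B score of integrated ratio | Controls: Buffer (low) and maximal DAMGO (high)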
TRPC6 inh = blocks the mouse TRPC6 cation channel | Q61143 | HEK293-TRPC6, membrane potential dye, ACh-evoked depolarization; active compounds read low | B-score at 10 µM | 310,000 compounds, 1.1% hits | AID 2553;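 active = B-score under library mean minus 3 SD, initial fluorescence not abnormally high, positive integrated signal ratio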;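 also: B-score derived from integrated fluorescence ratio over the kinetic read; more negative B-score means stronger inhibition of depolarization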
TRPC4 PAM = allosterically enhances the mouse TRPC4 cation channel. Q9QUQ5. 310,000 compounds, 0.42% hits. B-score at 10 µM. HEK293 TRPC4beta/mu-opioid, DAMGO EC20, Fluo-4 Ca2+ flux; active compounds read high;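 active = B-score of calcium response area above 5 SD of library B-scores, with initial fluorescence ratio within 5 SD of library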
TRPC4 spec 2 = second selectivity test of TRPC6 inhibitors: effect on mouse TRPC4 | shares compounds with TRPC6 inh | HEK293 TRPC4/MOR, membrane potential dye fluorescence; channel activated by saturating DAMGO dose | inhibition, % at 10 µM | 920 compounds, 42% hits | AID 2776;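 active = compounds whose fluorescence signal differed from control wells by over 3 SD, either direction, in both duplicate plates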
TRPC4 spec = selectivity of TRPC6 inhibitors: effect on mouse TRPC4. shares compounds with TRPC6 inh. HEK293 TRPC4/mu-opioid, membrane potential fluorescence. activity change, negative = inhibition, % at 10 µM. 920 compounds, 61% hits;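 active = rise or fall in signal beyond 3 SD of buffer-only wells in both replicate plates, either sign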;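 also: integrated kinetic ratio of fluorescence range over baseline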
HEK293 MPD ctr 2-1 = parental HEK293 nonspecific activity of TRPC6 inhibitors, second screen; shares compounds with TRPC6 inh; parental HEK293 membrane potential dye fluorescence; maximal acetylcholine challenge after compound addition; signal change vs control, % at 10 µM; 920 compounds, 31% hits; AID 2779;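 active = membrane potential signal moving either way by over 3 SD of the maximum-effect control, in both duplicate plates, meaning non-specific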
HEK293 MPD ctr-1 = checks TRPC6 inhibitor effects in parental HEK293 cells. shares compounds with TRPC6 inh. parental HEK293 membrane potential dye fluorescence. membrane potential signal change, % at 10 µM. 920 compounds, 60% hits. AID 2780;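 active = membrane potential signal shifting up or down by more than 3 SD of buffer-only wells, on both duplicate plates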
HEK293 MPD ctr-2 = counter-screen for TRPC6 modulators: effect in parental HEK293 cells; membrane potential signal change, % at 10 µM; 2,400 compounds, 51% hits; AID 488924; membrane potential dye fluorescence; shares compounds with TRPC6 inh;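 active = membrane potential signal moves up or down beyond 5 SD from buffer-only wells, on both duplicate plates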
HEK293 MPD ctr 2-2 = parental HEK293 nonspecific activity of TRPC6 modulators, second screen; shares compounds with TRPC6 inh; membrane potential dye fluorescence; after compound, maximal acetylcholine stimulation; inhibition, % at 10 µM; 2,400 compounds, 14% hits;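 active = membrane potential signal drops by more than 5 SD from the mean control signal, in both duplicate plates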
TRPC4 ctr mod = mouse TRPC4 off-target activity of TRPC6 modulators; shares compounds with TRPC6 inh; HEK293 TRPC4/mu-opioid, membrane potential fluorescence; percent change from control (negative = decrease, positive = increase), % at 10 µM; 2,400 compounds, 69% hits;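 active = membrane potential signal moved up or down beyond 5 SD of buffer control wells, in both duplicate plates, actives on both sides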
TRPC4/MOR inh 2 = second check of whether TRPC6 modulators also affect mouse TRPC4; shares compounds with TRPC6 inh; HEK293 TRPC4/mu-opioid, membrane potential dye fluorescence; stimulated with maximal-effect DAMGO; inhibition, % at 10 µM; 2,400 compounds, 55% hits;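 active = drop in membrane potential signal beyond 5 SD of the control wells in both duplicate plates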;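 also: TRPC4 counter screen for TRPC6 hits run under conditions tuned for TRPC6 not TRPC4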
TRPC6 block conf = mouse TRPC6 inhibitor confirmation | shares compounds with TRPC6 inh | HEK293-TRPC6, membrane potential dye, ACh-evoked depolarization | inhibition, % at 10 µM | 3,300 compounds, 43% hits | AID 488960;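 active = fluorescence ratio falls more than 5 SD below the full-stimulation control mean, in both duplicate runs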;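 also: integrated fluorescence ratio of peak minus minimum over baseline after agonist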
TRPC6 act conf = confirmation of mouse TRPC6 activators. shares compounds with TRPC6 inh. HEK293-TRPC6 membrane potential dye fluorescence, FDSS. activation, % at 10 µM. 2,800 compounds, 11% hits. AID 488961;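 active = ratio signal rise beyond 5 SD above unstimulated control wells' mean, seen in both duplicate runs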
Of the large screens only hits and unclear results are named; the others gave an inactive call (follow-up assays come after a bar, where shown). The list is not random: actives were taken first. Their share in the collection is about 2.3%.

N#Cc1c(-c2ccccc2)ccnc1Oc1ccccc1	none
COc1ccc(CNCc2ccc3c(c2)OCO3)c(OC)c1OC	none
CC(C)CC(O)C1CCN(C(=O)CCc2nnc(-c3ccccc3)o2)CC1 (stereo not given)	none
Cc1ccc(S(=O)(=O)NCCNc2ccc([N+](=O)[O-])cc2)cc1	TRPC6 inh -5.6 | HEK293 MPD ctr-2 inactive | HEK293 MPD ctr 2-2 inactive | TRPC4 ctr mod -14% | TRPC4/MOR inh 2 inactive | TRPC6 block conf inactive | TRPC6 act conf inactive
CN(C)c1nc(N)c(C(=O)N=C(N)N)nc1Cl	TRPC6 inh -7.34 | TRPC4 spec 2 inactive | TRPC4 spec -23.7% | HEK293 MPD ctr 2-1 inactive | HEK293 MPD ctr-1 -364.0% | TRPC6 block conf inactive | TRPC6 act conf inactive
CN(C)CCCN(C(=O)c1ccc(S(=O)(=O)N(C)C)cc1)c1nc2cc3c(cc2s1)OCO3	TRPC6 inh -5 | HEK293 MPD ctr-2 inactive | HEK293 MPD ctr 2-2 inactive | TRPC4 ctr mod -14% | TRPC4/MOR inh 2 55% | TRPC6 block conf inactive | TRPC6 act conf inactive
CCCN(CCC)S(=O)(=O)c1ccc(C(=O)N2CCOCC2)cc1	none
O=C(CN1CCS(=O)(=O)CC1)N/N=C/c1cccc(C(F)(F)F)c1	TRPC6 inh -5.35 | HEK293 MPD ctr-2 inactive | HEK293 MPD ctr 2-2 inactive | TRPC4 ctr mod inactive | TRPC4/MOR inh 2 inactive | TRPC6 block conf inactive | TRPC6 act conf inactive
COc1ccc(C2Nc3ccc(Br)cc3C(c3ccccc3)N2CC(=O)O)cc1 (stereo not given)	none
CCOC(=O)N1CCN(C(=O)Cn2nc(C)n3nc(-c4ccccc4)cc3c2=O)CC1	none
CCN(CC)c1ccc(/C=C2/C(=O)ON=C2C)cc1	TRPC6 activator 12.9 | HEK293 MPD ctr-2 799.0% | HEK293 MPD ctr 2-2 inactive | TRPC4 ctr mod 59.0% | TRPC4/MOR inh 2 inactive | TRPC6 block conf inactive | TRPC6 act conf 133.0%
O=Cc1cccn1Cc1ccccc1[N+](=O)[O-]	none
CCCN(CCC)CCCNc1ccc2nnc(-c3ccc(F)cc3)n2n1	TRPC4 agonist 94, TRPC6 inh -5.1 | HEK293 MPD ctr-2 -190% | HEK293 MPD ctr 2-2 inactive | TRPC4 ctr mod -17% | TRPC4/MOR inh 2 36% | TRPC6 block conf inactive | TRPC6 act conf inactive
